Data on 7 compounds can be found in ChEMBL document CHEMBL4382253, “Isolation and Characterization of Anaephenes A-C, Alkylphenols from a Filamentous Cyanobacterium ( Hormoscilla sp., Oscillatoriales)” (J Nat Prod, 2018).

Assay [1] has as its system Staphylococcus aureus. The assay is described as follows: Antibacterial activity against Staphylococcus aureus ATCC 25923 Seattle 1945 measured after overnight incubation. The class given is functional. The gist of the method: (§1)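 Strain precultured overnight in LB broth at 37 °C, then diluted 10^6-fold in fresh medium. 2-fold serial broth microdilution in 96-well plates from 100 μM top concentration, DMSO or water negative control. Triplicate wells. MIC taken as the lowest concentration showing no turbidity.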

In assay [2] the test system is Pseudomonas aeruginosa. Nature of the assay: Antibacterial activity against Pseudomonas aeruginosa PAO1 ATCC BAA-47 measured after overnight incubation. The class given is functional. Summed up:
as §1

The test system of assay [3] is Bacillus cereus. The assay is described as follows: Antibacterial activity against Bacillus cereus ATCC 10987 NRS 248 measured after overnight incubation. Format: functional. The gist of the method:
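B. cereus grown overnight in LB broth at 30 °C, diluted 10^6-fold in fresh medium. 2-fold serial broth microdilution in 96-well plates starting at 100 μM, DMSO or water as negative control. Triplicates. MIC is the lowest concentration with no visible turbidity.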

Assay [4] has as its system Mycobacterium tuberculosis. Nature of the assay: Antibacterial activity against Mycobacterium tuberculosis H37Ra ATCC 25177 measured after 1 week. Format: functional. The note with it: H37Ra ATCC 25177, 168 h. The gist of the method: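 M. tuberculosis H37Ra grown two weeks in Middlebrook 7H9, diluted to OD600 0.01; broth microdilution in 96-well plates, compounds given at 2-fold final concentration in first column then serially diluted 2-fold; DMSO or H2O negative control, streptomycin positive control; triplicates; incubated one week at 37 °C.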

The subject of assay [5] is HCT-116. Nature of the assay: Cytotoxicity against human HCT116 cells after 48 hrs by MTT assay. The note with it: HCT-116, 48 h. The class given is functional, cell-based. Summed up: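 Cells kept in DMEM with 10% FBS and 1% antibiotic-antimycotic at 37 °C, 5% CO2. Seeded at 10,000 cells/well, treated after 24 h with a range of concentrations or DMSO. Viability read by MTT after 48 h.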

Assay [6] has as its system Saccharomyces cerevisiae. Nature of the assay: Antifungal activity against Saccharomyces cerevisiae BY4741 measured after overnight incubation by spectrometric method. The class given is functional. The gist of the method: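 Yeast grown overnight in YPD at 30 °C. Cell density set by A660, final 10 × 10^5 cells/mL. 2-fold serial dilution in YPD from 100 μM, DMSO negative control, nystatin positive control starting at 25 μM. Triplicates, overnight incubation.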

≈ marks a conversion by molar mass, not a printed value. Where only a bound is given, the exact number is not on record here.

In assay [1], `O=C(N[C@H](CO)[C@H](O)c1ccc([N+](=O)[O-])cc1)C(Cl)Cl` [CHLORAMPHENICOL] had an MIC of 4 µg/mL (≈ 12.4 µM).

Consider `CCC/C=C/C=C/CCc1cccc(O)c1`, for which the MIC in assay [2] is greater than 22 µg/mL; in assay [3], 22 µg/mL (≈ 102 µM); in assay [4], greater than 22 µg/mL; in assay [6], greater than 22 µg/mL; in assay [1], 22 µg/mL (≈ 102 µM). The compound also yielded an IC50 in assay [5] greater than 100 µM.

For NYSTATIN, in assay [6], the MIC was determined as 23 µg/mL.

In the case of `CN[C@@H]1[C@H](O[C@H]2[C@H](O[C@H]3[C@H](O)[C@@H](O)[C@H](N=C(N)N)[C@@H](O)[C@@H]3N=C(N)N)O[C@@H](C)[C@]2(O)C=O)O[C@@H](CO)[C@H](O)[C@H]1O` [STREPTOMYCIN], the MIC in assay [2] was found to be 6.2 µg/mL (≈ 10.7 µM); in assay [4], 3.1 µg/mL (≈ 5.33 µM).

As to `C#CCCC/C=C/CCCCc1cccc(O)c1`, the MIC in assay [2] is greater than 24 µg/mL; in assay [3], 6.1 µg/mL (≈ 25.2 µM); in assay [4] it was greater than 24 µg/mL; in assay [6], greater than 24 µg/mL; in assay [1] it was 6.1 µg/mL (≈ 25.2 µM). For the same compound, the IC50 in assay [5] turned out to be 71 µM.

Turning to `CCC/C=C/CCCCc1cccc(O)c1`, the MIC is greater than 22 µg/mL in assay [2]; 11 µg/mL (≈ 50.4 µM) in assay [3]; greater than 22 µg/mL in assay [4]; greater than 22 µg/mL in assay [6]; 22 µg/mL (≈ 101 µM) in assay [1]. Moreover, 26 µM corresponded to half-maximal inhibition in assay [5] (IC50).

`O=C(O)c1cn(C2CC2)c2cc(N3CCNCC3)c(F)cc2c1=O` [CIPROFLOXACIN] showed an MIC in assay [3] of 0.03 µg/mL (≈ 0.0905 µM).
